From paper PMC10563180 (Current cancer drug targets, 2020)
Like-named read-outs stand apart in the source and are kept apart here.

Tests used:
[1] = tested on: HEK293 cells; test: FACS analysis of cell cycle distribution; assay type: cell-based, human; conditions: 48 hours
How it was run: (§1)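 Cells treated with test compound at several concentrations for 48 h. 1×10^6 cells trypsinized, washed in PBS and resuspended in 1% BSA/PBS. Fixed in 3 volumes of −20 °C ethanol for ≥1 h, washed twice, then stained ≥3 h at 4 °C at ~1×10^6 cells/ml in PI (50μg/ml), RNase A (0.5μg/ml) and 3.8mM sodium citrate. Flow cytometry, excitation 535nm, emission 617nm, ≥10,000 cells/sample.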

[2] = tested on: DLD1 cells; test: Cell growth inhibition; assay type: cell-based, human; conditions: through apoptosis; more effective toward DLD1 cells
[3] = molecular target: FGFR2 (Homo sapiens, UniProt P21802); test: Recombinant kinase 33P-ATP activity assay; assay type: biochemical
[4] = molecular target: CDK2/cyclin A (Homo sapiens, UniProt P24941); test: Recombinant kinase 33P-ATP activity assay; assay type: biochemical
[5] = molecular target: PDGFrb (Homo sapiens, UniProt P09619); test: Recombinant kinase 33P-ATP activity assay; assay type: biochemical
[6] = tested on: C6 cells; test: Western blot of signaling proteins; assay type: cell-based, rat; conditions: 48 hours
How it was run: (§2)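 Cells exposed to indicated concentrations of test compound for 48 h. Harvested by trypsin/EDTA, lysed 15 min on ice in M-PER with protease inhibitors (10^7 cells/ml), cleared at 17000rpm for 30 min. Protein measured by Bradford; 30μg resolved by SDS-PAGE onto PVDF. Blocked in 5% milk/TBST; primary antibodies overnight at 4°C, HRP secondaries 1 h at room temperature; ECL detection with β-tubulin loading control.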

[7] = tested on: HEK293 cells; test: Western blot of signaling proteins; assay type: cell-based, human; conditions: 48 hours
How it was run: as §2

[8] = tested on: DLD1 cells; test: Caspase 3/7 activity assay; assay type: cell-based, human; conditions: 24 hours treatment, 0.2, 1 and 5μM
How it was run: (§3)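 Cells grown in DMEM with 10% FBS and penicillin/streptomycin at 37°C, 5% CO2, then seeded at 1×10^4 per well. […] Caspase 3/7 read by caspase-Glo, normalized to each line's untreated control (=1); mean of 6 wells ± standard deviation.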

[9] = tested on: Difi cells; test: Caspase 3/7 activity assay; assay type: cell-based, human; conditions: 24 hours treatment, compared with Cetuximab
How it was run: as §3

[10] = tested on: colon and glioma cells; test: FACS analysis of cell cycle distribution; assay type: cell-based; conditions: all the cell lines, low concentrations, 48 hours
How it was run: as §1

[11] = molecular target: EGFr (Homo sapiens, UniProt P00533); test: Recombinant kinase 33P-ATP activity assay; assay type: biochemical
[12] = tested on: C6 cells; test: Caspase 3/7 activity assay; assay type: cell-based, rat; conditions: 24 hours treatment, any of the tested concentrations
[13] = molecular target: FLT1/VEGFR1 (Homo sapiens, UniProt P17948); test: Recombinant kinase 33P-ATP activity assay; assay type: biochemical
[14] = tested on: GPCR pathway genes in C6, HCT116, DLD1 and Difi cells; test: GPCR signaling pathway profiling by real-time PCR; assay type: cell-based; conditions: 5μM, 48 hours, all 4 cell lines
How it was run: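 Total RNA taken from C6, DLD1, HCT116 and Difi cells treated with or without 5μM test compound for 48 h, then reverse transcribed. DLD1 cDNA screened on an 82-gene human GPCR-pathway qPCR array, with control and treated expression compared by subtraction. Hits confirmed in C6 and the three colon lines by SYBR Green real-time PCR with primers in different coding regions.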

[15] = molecular target: FGFR1 (Homo sapiens, UniProt P11362); test: Recombinant kinase 33P-ATP activity assay; assay type: biochemical
[16] = tested on: HCT116 cells; test: Caspase 3/7 activity assay; assay type: cell-based, human; conditions: 24 hours treatment, up to 5μM
How it was run: as §3

[17] = tested on: HEK293 cells; test: Caspase 3/7 activity assay; assay type: cell-based, human; conditions: 24 hours treatment, 0.2, 1 and 5μM
How it was run: as §3

[18] = tested on: C6 cells; test: Cell growth inhibition; assay type: cell-based, rat; conditions: through apoptosis
[19] = tested on: DLD1 cells; test: Western blot of signaling proteins; assay type: cell-based, human; conditions: 48 hours, different concentrations
[20] = molecular target: PDGFRa (Homo sapiens, UniProt P16234); test: Recombinant kinase 33P-ATP activity assay; assay type: biochemical
[21] = molecular target: ERBB2/HER2 (Homo sapiens, UniProt P04626); test: Recombinant kinase 33P-ATP activity assay; assay type: biochemical
[22] = molecular target: c-Src (Homo sapiens, UniProt P12931); test: Recombinant kinase 33P-ATP activity assay; assay type: biochemical
[23] = tested on: HCT116 cells; test: Western blot of signaling proteins; assay type: cell-based, human; conditions: 48 hours, different concentrations
[24] = molecular target: KDR/VEGFR2 (Homo sapiens, UniProt P35968); test: Recombinant kinase 33P-ATP activity assay; assay type: biochemical
[25] = read-out: % Enzyme Activity (Relative to DMSO Controls – 100%) Data 1
[26] = read-out: % Enzyme Activity (Relative to DMSO Controls – 100%) Data 2

Chain of EGFr (P00533 25-1210): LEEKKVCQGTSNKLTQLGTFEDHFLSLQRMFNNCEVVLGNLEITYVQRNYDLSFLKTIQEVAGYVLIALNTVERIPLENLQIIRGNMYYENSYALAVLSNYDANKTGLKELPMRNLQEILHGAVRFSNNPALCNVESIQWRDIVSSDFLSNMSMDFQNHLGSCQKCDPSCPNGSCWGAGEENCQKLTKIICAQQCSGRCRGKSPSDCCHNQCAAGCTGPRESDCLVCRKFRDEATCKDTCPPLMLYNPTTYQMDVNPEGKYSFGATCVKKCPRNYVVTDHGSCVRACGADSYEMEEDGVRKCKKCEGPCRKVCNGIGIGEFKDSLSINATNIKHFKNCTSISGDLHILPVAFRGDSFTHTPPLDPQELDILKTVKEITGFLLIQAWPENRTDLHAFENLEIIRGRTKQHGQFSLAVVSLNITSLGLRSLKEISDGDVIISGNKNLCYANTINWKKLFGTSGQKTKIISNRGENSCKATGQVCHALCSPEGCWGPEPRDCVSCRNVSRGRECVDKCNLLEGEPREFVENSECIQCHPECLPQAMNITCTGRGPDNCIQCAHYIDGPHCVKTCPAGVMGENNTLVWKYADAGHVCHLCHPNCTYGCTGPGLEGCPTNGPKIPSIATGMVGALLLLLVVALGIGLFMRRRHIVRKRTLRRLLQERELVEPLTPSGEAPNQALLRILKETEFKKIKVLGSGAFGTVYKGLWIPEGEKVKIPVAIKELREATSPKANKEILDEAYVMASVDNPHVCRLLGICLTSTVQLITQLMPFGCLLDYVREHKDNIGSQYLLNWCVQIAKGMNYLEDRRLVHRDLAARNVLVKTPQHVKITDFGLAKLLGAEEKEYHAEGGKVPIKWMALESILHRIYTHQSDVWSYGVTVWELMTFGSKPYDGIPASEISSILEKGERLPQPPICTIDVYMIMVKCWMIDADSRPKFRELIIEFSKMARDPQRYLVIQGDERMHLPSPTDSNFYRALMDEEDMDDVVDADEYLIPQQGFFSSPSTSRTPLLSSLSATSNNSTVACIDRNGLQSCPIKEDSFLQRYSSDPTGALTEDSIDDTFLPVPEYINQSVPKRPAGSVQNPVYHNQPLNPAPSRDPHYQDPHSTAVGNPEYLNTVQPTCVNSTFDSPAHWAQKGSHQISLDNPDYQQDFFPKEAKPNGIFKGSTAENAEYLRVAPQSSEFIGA
Chain of c-Src (P12931 whole entry): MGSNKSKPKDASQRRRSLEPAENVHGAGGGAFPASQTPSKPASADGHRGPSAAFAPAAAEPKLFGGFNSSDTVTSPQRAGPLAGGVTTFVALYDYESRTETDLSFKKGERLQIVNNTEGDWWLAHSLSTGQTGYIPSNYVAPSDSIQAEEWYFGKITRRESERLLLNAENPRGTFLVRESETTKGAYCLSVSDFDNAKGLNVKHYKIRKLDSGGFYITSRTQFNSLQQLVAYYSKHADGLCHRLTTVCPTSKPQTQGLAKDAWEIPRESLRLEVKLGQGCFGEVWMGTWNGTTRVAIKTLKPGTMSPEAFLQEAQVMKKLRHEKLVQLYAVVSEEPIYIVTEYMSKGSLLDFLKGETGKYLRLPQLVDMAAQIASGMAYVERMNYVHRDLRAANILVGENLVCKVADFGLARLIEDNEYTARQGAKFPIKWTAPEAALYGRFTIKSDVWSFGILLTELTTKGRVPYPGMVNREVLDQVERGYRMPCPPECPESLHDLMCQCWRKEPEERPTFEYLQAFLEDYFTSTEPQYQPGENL
Chain of PDGFrb (P09619 33-1106): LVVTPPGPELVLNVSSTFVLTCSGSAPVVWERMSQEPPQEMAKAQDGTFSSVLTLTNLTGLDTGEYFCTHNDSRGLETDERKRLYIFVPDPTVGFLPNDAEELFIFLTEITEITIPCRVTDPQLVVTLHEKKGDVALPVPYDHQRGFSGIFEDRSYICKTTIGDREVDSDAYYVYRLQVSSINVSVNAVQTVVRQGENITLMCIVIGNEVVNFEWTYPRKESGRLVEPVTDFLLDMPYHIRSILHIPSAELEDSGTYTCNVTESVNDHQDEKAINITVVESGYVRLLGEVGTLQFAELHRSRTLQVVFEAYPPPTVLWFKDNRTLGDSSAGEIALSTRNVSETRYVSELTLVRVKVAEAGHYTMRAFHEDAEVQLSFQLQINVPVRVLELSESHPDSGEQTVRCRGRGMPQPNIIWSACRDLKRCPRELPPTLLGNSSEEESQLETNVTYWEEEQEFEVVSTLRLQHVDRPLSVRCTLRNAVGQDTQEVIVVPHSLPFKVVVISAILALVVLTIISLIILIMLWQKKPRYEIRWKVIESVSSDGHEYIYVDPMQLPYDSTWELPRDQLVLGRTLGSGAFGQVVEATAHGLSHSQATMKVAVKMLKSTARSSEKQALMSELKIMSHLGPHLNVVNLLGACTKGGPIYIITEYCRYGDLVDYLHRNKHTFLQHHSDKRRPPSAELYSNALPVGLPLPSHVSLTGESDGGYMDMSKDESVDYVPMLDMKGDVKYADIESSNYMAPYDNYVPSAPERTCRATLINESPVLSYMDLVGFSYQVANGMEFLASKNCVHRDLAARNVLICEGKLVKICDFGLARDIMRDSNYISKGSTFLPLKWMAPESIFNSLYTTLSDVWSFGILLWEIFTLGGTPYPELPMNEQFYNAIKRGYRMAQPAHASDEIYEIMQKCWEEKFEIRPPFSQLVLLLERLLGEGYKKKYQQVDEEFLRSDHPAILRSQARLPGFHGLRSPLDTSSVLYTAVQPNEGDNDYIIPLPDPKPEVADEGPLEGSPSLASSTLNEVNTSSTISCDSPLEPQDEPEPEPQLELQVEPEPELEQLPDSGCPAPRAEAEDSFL
Chain of FLT1/VEGFR1 (P17948 27-1338): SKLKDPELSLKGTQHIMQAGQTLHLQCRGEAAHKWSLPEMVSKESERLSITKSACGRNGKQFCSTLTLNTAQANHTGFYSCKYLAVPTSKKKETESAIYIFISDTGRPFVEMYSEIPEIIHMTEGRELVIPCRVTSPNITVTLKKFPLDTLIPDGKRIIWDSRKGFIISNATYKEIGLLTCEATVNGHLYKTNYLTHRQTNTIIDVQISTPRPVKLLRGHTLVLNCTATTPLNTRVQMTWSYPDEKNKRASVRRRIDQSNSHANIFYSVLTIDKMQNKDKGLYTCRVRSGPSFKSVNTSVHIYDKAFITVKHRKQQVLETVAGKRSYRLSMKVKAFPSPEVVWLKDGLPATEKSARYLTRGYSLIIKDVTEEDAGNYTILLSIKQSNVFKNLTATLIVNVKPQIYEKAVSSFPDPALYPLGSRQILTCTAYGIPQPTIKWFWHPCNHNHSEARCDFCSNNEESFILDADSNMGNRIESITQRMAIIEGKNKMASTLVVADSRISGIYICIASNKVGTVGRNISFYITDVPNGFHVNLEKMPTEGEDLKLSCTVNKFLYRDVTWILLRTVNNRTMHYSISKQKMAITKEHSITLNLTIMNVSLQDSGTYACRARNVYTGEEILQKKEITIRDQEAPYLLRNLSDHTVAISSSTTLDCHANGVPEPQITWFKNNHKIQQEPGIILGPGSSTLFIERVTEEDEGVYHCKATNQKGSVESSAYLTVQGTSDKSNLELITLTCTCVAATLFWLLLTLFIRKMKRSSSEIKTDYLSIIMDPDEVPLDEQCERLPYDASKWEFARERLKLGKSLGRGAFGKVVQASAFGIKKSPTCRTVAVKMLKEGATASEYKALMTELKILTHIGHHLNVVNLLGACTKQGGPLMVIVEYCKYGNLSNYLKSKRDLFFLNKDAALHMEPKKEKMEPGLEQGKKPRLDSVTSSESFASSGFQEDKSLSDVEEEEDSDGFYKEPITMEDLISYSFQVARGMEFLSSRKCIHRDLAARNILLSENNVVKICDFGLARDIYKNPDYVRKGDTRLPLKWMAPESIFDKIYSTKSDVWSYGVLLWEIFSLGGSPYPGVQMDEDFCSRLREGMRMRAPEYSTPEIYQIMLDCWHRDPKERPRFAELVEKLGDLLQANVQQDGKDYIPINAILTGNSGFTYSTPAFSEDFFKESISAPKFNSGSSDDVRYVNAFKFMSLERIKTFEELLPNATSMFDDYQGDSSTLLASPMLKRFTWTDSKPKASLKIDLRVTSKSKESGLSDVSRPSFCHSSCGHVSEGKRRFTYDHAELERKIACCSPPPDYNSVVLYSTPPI
Chain of FGFR1 (P11362 22-822): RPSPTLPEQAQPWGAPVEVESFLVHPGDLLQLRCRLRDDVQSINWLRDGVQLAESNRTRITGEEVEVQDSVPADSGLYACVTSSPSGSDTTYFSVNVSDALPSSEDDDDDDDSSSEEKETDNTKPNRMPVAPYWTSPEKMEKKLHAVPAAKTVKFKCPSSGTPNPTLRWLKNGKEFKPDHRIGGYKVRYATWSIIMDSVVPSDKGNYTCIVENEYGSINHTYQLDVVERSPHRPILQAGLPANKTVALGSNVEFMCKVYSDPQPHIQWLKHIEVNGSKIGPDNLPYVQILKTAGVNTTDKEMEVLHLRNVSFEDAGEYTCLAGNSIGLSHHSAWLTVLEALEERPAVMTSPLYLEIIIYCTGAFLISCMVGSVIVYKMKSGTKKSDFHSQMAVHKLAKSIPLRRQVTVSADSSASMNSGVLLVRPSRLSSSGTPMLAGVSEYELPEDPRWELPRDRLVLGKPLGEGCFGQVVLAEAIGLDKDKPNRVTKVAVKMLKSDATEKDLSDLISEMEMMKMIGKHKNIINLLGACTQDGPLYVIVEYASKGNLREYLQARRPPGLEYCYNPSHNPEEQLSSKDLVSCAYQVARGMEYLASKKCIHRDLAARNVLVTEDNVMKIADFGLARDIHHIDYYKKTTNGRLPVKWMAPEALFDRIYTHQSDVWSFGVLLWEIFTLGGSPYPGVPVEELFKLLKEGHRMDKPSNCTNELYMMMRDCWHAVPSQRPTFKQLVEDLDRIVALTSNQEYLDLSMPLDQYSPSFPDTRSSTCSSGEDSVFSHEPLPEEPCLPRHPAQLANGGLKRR

- remaining activity at 1 µM [3, 25]: 96.1%
- remaining activity at 1 µM [3, 26]: 94.9%
- inhibition on CDK2 ([4]; 1μM): 6%
- remaining activity at 1 µM [4, 25]: 94.4%
- remaining activity at 1 µM [4, 26]: 94.2%
- inhibition at 1 µM ([4]; read-out: inhibition on CDK2, 1μM): 5 to 6%
- remaining activity at 1 µM [5, 25]: 100%
- remaining activity at 1 µM [5, 26]: 99.9%
- effects on EGFr kinase activity ([11]; 1μM): minimal effects
- remaining activity at 1 µM [11, 25]: 99.1%
- remaining activity at 1 µM [11, 26]: 97.8%
- remaining activity at 1 µM [13, 25]: 100%
- remaining activity at 1 µM [13, 26]: 99.8%
- remaining activity at 1 µM [15, 25]: 107%
- remaining activity at 1 µM [15, 26]: 104%
- remaining activity at 1 µM [20, 25]: 96.3%
- remaining activity at 1 µM [20, 26]: 96.2%
- remaining activity at 1 µM [21, 25]: 99.3%
- remaining activity at 1 µM [21, 26]: 98.2%
- remaining activity at 1 µM [22, 25]: 99.2%
- remaining activity at 1 µM [22, 26]: 99%
- remaining activity at 1 µM [24, 25]: 98.3%
- remaining activity at 1 µM [24, 26]: 98%
SMILES: CCn1c2ccccc2c2cc(N/N=C3/C(=O)NN=C3C)ccc21 [VUGX01, (4E)-4-[2-(9-ethyl-9H-carbazol-3-yl)hydrazin-1-ylidene]-3-methyl-4,5-dihydro-1H-pyrazol-5-one]
- cell cycle distribution ([1]; 5μM): shifts the cell population from G1 to G2 phase
- cell death (cells in sub G0 phase) [1]: noticeable amount of cell death
- cell growth [2]: can inhibit the growth
- phosphorylation of AKT at serine 473 [6]: minor increase
- effect on tested proteins (p-c-raf, map2k, AKT, p-AKT) [7]: no effect
- caspase 3/7 activation [8]: greatly activate
- caspase activation [9]: less potent but is effective
- effects on G1 or G2/M phases [10]: minimal effects
- caspase activation [12]: effectively activate
- expression of AGT, AGTR1, AGTR2, GCGR, MMP9, PIK3CG, PTGS2, SCTR, TSHR [14]: elevated
- caspase 3/7 activation [16]: minimal effect
- caspase 3/7 activation [17]: only slight activation
- cell growth [18]: can inhibit the growth
- p-c-raf (Ser259) and map2k level [19]: increased at low concentrations and decreased at high concentrations
- p-c-raf (Ser259) and map2k level [23]: increased at low concentrations and decreased at high concentrations
